Assay results from different studies.
Compare with care: the assays were run in different laboratories.
Target: Tyrosine-protein kinase Blk (BLK, Homo sapiens, UniProt P51451)

With O=C(c1ccc(Nc2nccc(-c3cc4ccccc4s3)n2)cc1)N1CCC(N2CCCC2)CC1 the remaining binding was 100% (binding, competition with immobilised ligand; 1 µM).
With CO[C@@H](C)c1c(Nc2ccc([C@@H](N(C)C(=O)C3CCS(=O)(=O)CC3)C(F)(F)F)cc2)cnc2cc(Cl)nn12 the remaining binding was 56% (cell-free assay, competition with immobilised ligand; 1 µM).
C[C@@H](c1ccc(-n2cnc3c(N)ncnc32)cc1)N1CCc2nn(C)c(Cc3ccccc3)c2C1=O gave a remaining binding of 89% (binding, competition with immobilised ligand; 0.1 µM).
CCN1CCN(Cc2ccc(C(=O)Nc3ccc(C)c(Oc4ccc5c(c4)CC(=O)N5)c3)cc2C(F)(F)F)CC1 has a remaining binding of 93% (binding, competition with immobilised ligand; 1 µM).
Cc1c(C(=O)O)cc(-c2ccc(C3CCNCC3)cc2)c2ccc(-c3ccc(C(F)(F)F)cc3)cc12 has a remaining binding of 100% (cell-free assay, competition with immobilised ligand; 1 µM).
The remaining binding of C=CC(=O)N1CCC(C(=O)NCC(=O)N2CCN(c3nc(-c4cnc(N)nc4C(F)F)nc(N4CCOCC4)n3)CC2)CC1 is reported as 100% (binding, competition with immobilised ligand; 1 µM).
With O=C(c1ccc(Nc2ncc(Cl)c(-c3cc4ccccc4s3)n2)cc1)N1CCC(N2CCCC2)CC1 the remaining binding was 100% (binding, competition with immobilised ligand; 1 µM).
With COc1cc(-c2cn(C3CCc4ccccc4N(CC(F)(F)F)C3=O)nn2)ccc1-n1ccc(C)n1 (stereo not shown) the remaining binding was 100% (cell-free assay, competition with immobilised ligand; 1 µM).
COc1ccnn2ncc(-c3ccnc(N(C)C)n3)c12 has a remaining binding of 100% (binding; 1 µM).
With Cc1cnc(Nc2ccc(C(=O)N3CCC(N4CCCC4)CC3)cc2)nc1-c1cc2ccccc2s1 the remaining binding was 74% (binding, competition with immobilised ligand; 1 µM).
The remaining binding of N[C@H]1CCN(c2nccc(-c3cnn4ncccc34)n2)C1 is reported as 100% (binding; 1 µM).
For O=C(Nc1c[nH]nc1C(=O)NC1CCNCC1)c1cc(F)cc(F)c1, the remaining binding was 83% (binding, competition with immobilised ligand; 1 µM).
C[C@@H]1CCN(c2nccc(-c3cnn4ncccc34)n2)C1 has a remaining binding of 100% (binding; 1 µM).
For Nc1ncc2c(n1)-c1c([nH]c3ccc(C#CC4CC4)cc13)CCCC2, the remaining binding was 100% (binding, competition with immobilised ligand; 1 µM).
CN(C)c1ncc(F)c(-c2cnn3ncccc23)n1 gave a remaining binding of 90% (binding; 1 µM).
COc1cnc(Nc2cccc(S(N)(=O)=O)c2)nc1N1CCN(c2ccccc2)C(=O)C1 has a remaining binding of 100% (binding, competition with immobilised ligand; 1 µM).
The remaining binding of c1ccc(N2CCN(Cc3nc4ccccc4[nH]3)CC2)nc1 is reported as 100% (cell-free assay, competition with immobilised ligand; 1 µM).
CN(C)c1nccc(-c2cnn3ncccc23)n1 gave a remaining binding of 100% (binding; 1 µM).
For Nc1cnc(N2CCc3cc(S(=O)(=O)Nc4c(F)cc(Cl)cc4F)cc(N4CCCC4=O)c32)nc1, the remaining binding was 100% (cell-free assay, competition with immobilised ligand; 1 µM).
The remaining binding of Cc1cnn2ncc(-c3ccnc(N(C)C)n3)c2c1 is reported as 28% (binding; 1 µM).
The remaining binding of CN([C@@H]1CCc2c(CC(=O)O)c3cc(S(C)(=O)=O)ccc3n2C1)S(=O)(=O)c1ccc(F)cc1 is reported as 99% (cell-free assay, competition with immobilised ligand; 1 µM).
The remaining binding of CN(CCCC(F)(F)F)c1nccc(-c2cnn3ncccc23)n1 is reported as 91% (binding; 1 µM).
